# From PubChem
# hERG rescue – shields human hERG channel from block by proarrhythmic agents; Q12809; CHO-hERG, FluxOR thallium flux, dofetilide IC70 present; activation (rescue from dofetilide block), less the hit threshold, % at 10 µM; 310,000 compounds, 0.51% hits; AID 1511;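 active = activation above the mean of controls blocked by dofetilide plus 5 SD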;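 note: thallium influx through hERG after potassium depolarization seen as dye fluorescence rise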
# KCNK3 block – human KCNK3 channel inhibition, primary screen | CHO-KCNK3 thallium flux, FluxOR fluorescence; hits give low values | B-score at 10 µM | 340,000 compounds, 0.84% hits;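 active = B-score under library mean minus 4 SD, starting fluorescence ratio at most library mean plus 5 SD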;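 note: more negative B-score means stronger inhibition of thallium flux through KCNK3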
# Target sequence (O14649 whole entry, looked up): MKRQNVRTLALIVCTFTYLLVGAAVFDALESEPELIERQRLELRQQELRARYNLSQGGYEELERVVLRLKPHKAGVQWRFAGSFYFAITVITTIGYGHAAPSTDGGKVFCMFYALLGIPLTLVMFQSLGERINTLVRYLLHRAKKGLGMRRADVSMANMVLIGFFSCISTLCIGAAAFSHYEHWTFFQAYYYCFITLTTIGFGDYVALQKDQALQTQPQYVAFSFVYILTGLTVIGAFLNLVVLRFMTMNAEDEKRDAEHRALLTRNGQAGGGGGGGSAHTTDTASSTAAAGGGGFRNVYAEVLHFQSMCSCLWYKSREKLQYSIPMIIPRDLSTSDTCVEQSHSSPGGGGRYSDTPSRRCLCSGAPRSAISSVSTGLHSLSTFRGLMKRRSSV
# KCC2 mod – modulators of human KCC2 chloride dependent transport; KCC2 cells, thallium flux FluoZin-2 fluorescence; B-score of Tl+ flux slope (higher = more flux/activation; lower = inhibition) at 10 µM; 190,000 compounds, 2.2% hits; AID 1456;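 active = thallium flux slope and its plate-corrected score both differing from the plate sample mean at a set confidence after two filtering rounds, in either direction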;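 note: slope of fluorescence scaled to starting intensity during 10 to 20 s after thallium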
# KCNQ1 pot – human KCNQ1 channel potentiation or activation. P51787. CHO-K1 KCNQ1, thallium flux FluxOR fluorescence; hits give high values. B-score at 10 µM. 310,000 compounds, 0.35% hits;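 active = fluorescence ratio B-score, a plate-corrected score, at least three library SD, with initial intensity B-score within 5 SD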
#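 Medium – assay buffer, equal DMSO in all wells · Material – CHO-K1 cell line with stable KCNQ1 potassium channel expression · Signal – kinetic FluxOR thallium fluorescence, 10-s 1-Hz baseline, 110-s post-stimulus read · Compound – single concentration per compound, DMSO matched to controls · Schedule – 37 °C overnight plating, 90-min dark dye load, 20-min compound pretreatment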
# KCNQ1 block – human KCNQ1 channel inhibition. P51787. CHO-K1 KCNQ1, FluxOR thallium flux fluorescence; hits give high values. B-score at 10 µM. 310,000 compounds, 1.3% hits;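 active = compounds whose thallium flux B-score, printed positive for inhibition, exceeds three library SD while starting fluorescence stays within three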;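 note: channel opened by potassium depolarization with thallium stimulus after 20 min compound exposure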
# KCNK9 block – human KCNK9 channel inhibition | HEK293 KCNK9, FluxOR thallium flux fluorescence; hits give low values | B-score at 10 µM | 310,000 compounds, 1.2% hits | Q9NPC2 | AID 488922;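 active = ratio B-score over 3 SD below the library mean, with starting fluorescence within 5 SD of its mean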;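 note: negative B-score means less thallium flux so channel inhibition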
# Target sequence (Q9NPC2 whole entry, looked up): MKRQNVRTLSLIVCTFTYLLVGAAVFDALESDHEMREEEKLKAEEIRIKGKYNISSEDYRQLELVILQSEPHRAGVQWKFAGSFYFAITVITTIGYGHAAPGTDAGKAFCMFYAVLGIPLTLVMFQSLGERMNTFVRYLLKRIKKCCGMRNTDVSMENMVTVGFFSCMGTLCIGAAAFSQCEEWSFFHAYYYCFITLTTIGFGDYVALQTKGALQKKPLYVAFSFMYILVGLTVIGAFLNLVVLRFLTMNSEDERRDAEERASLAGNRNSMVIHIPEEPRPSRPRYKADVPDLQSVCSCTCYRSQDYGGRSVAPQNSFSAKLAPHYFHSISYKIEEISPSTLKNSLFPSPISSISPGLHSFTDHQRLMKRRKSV
# KCNK9 inh conf – confirmation of human KCNK9 potassium channel inhibitors | shares compounds with KCNK9 block | HEK293 KCNK9 cells, FluxOR thallium flux fluorescence | inhibition, % at 10 µM | 4,900 compounds, 43% hits | AID 492992;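 active = thallium signal inhibited by more than 5 SD of the compound-free buffer control wells, on both duplicate plates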;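 note: 0% = assay buffer control wells without compound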
# Kir2-1 spec – selectivity of KCNK9 modulators against mouse Kir2.1; shares compounds with KCNK9 block; Kir2.1 cells, FluxOR thallium flux fluorescence; inhibition, % at 10 µM; 4,900 compounds, 4% hits;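 active = thallium signal drop more than 5 SD beyond the mean of the no-compound control wells, seen in both duplicate plates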;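 note: signal is fluorescence rise after thallium addition divided by baseline fluorescence; plate controls were assay buffer only for no effect and full block by chlorpromazine control for full effect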
# HEK293 Tl ctr – non-induced cell nonspecific activity of KCNK9 modulators; 4,900 compounds, 40% hits; shares compounds with KCNK9 block; non-induced KCNK9-HEK293, FluxOR thallium flux; AID 492997; inhibition, % at 10 µM;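 active = thallium signal drop beyond 5 SD of the untreated control mean, on both duplicate plates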;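 note: plate controls were buffer only IC0 wells for no effect and SID17386958 at its maximal inhibitory level for full effect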
# KCNK3 inh conf – human KCNK3 channel inhibition, confirmation assay; ratio percent of control, % at 10 µM; 2,400 compounds, 99% hits; AID 651638; CHO-KCNK3 thallium flux, FluxOR fluorescence; 0% buffer, 100% carvedilol maximal block; shares compounds with KCNK3 block;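 active = ratio percent of control, averaged over triplicates, above buffer control mean plus 5 SD, cut at about 64% in these data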;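 note: ratio is the fluorescence rise from min to max over baseline after thallium stimulus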
# KCNK3 noninduced – activity in cells without induced KCNK3 expression. shares compounds with KCNK3 block. non-induced KCNK3 parental cells, FluxOR thallium flux; hits give low values. 2,400 compounds, 40% hits. thallium flux ratio (lower = more inhibition) at 10 µM;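 active = thallium flux ratio, averaged over three wells, more than 5 SD below the buffer control mean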;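 note: host cells are CHO cells without KCNK3 induction; ratio is peak minus trough fluorescence over baseline then normalized to buffer controls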
# Active calls of the source: *; i = inactive; x = no result given. Shown are actives, neighbours in structure and some others; about 4.1% of the full set was active somewhere.
SMILES,hERG rescue,KCNK3 block,KCC2 mod,KCNQ1 pot,KCNQ1 block,KCNK9 block,KCNK9 inh conf,Kir2-1 spec,HEK293 Tl ctr,KCNK3 inh conf,KCNK3 noninduced
O=C(c1ccc(F)cc1)C1CCN(C(=S)Nc2ccc(F)cc2)CC1,-9.1,i,x,i,i,i,x,x,x,x,x
Oc1cc2c(cc1C(c1ccc(Cl)c(Cl)c1)N1CCCC1)OCO2 (stereo not drawn),-19.2,-12.4*,0.257,i,i,-8.7*,i,i,41.0%*,136.3*,0.15*
COc1cc(NC(=O)c2ccc(C)cc2)c(OC)cc1NC(=O)CN1CCOCC1,-12.4,i,-0.158,i,i,i,x,x,x,x,x
CCN(C(=O)c1c(-c2ccccc2Cl)noc1C)C1CCCCC1,-9.8,-11.9*,x,i,i,-9.08*,49.5%*,i,33.0%*,107.3*,i
Fc1ccc(-c2csc3ncnc(N4CCN(c5ccccc5)CC4)c23)cc1,-5.9,-10.1*,x,i,i,-13.3*,i,i,29.5%*,117.0*,i
CCOC(=O)C(C)Sc1nc(-c2ccco2)cc(C(F)(F)F)c1C#N (stereo not drawn),-27.9,-12.1*,-1.6,i,i,-15.7*,70.5%*,i,44.0%*,97.7*,0.131*
COn1c(SCc2cccc(Cl)c2)nc2ccccc2c1=O,-2.1,-10.9*,3.87,i,i,-9.66*,50.0%*,i,i,84.0*,i
CCOc1ccc(OCCSc2nnnn2C2CCCCC2)cc1,-11.5,-12.1*,x,i,i,-14.1*,68.0%*,i,44.0%*,118.3*,0.156*
Cc1cc(/C=N/NC(=O)c2cccs2)c(C)n1-c1ccccc1,-9.9,-10.2*,0.037,i,i,-10*,43.0%*,i,i,118.3*,0.139*
O=C(NC1CCN(Cc2ccccc2)CC1)c1ccccc1OCc1ccccc1Cl,-17.3,-11.5*,x,i,i,-7.83*,x,x,x,98.7*,i
N#Cc1c(Sc2ncc(C(F)(F)F)cc2Cl)nsc1C/C=N\OCc1ccccc1Br,-15.0,i,0.708,i,i,i,i,i,i,x,x
O=C(NNC(=O)c1ccccc1OCc1ccccc1)c1ccccc1F,-13.4,-11.4*,x,i,i,-9.76*,29.0%*,i,23.5%*,117.7*,0.154*
CCN(C(=O)CSc1nc2n[nH]c(C)c2c(=N)n1-c1ccc(Cl)c(C)c1)c1cccc(C)c1,-7.6,-12*,x,i,i,-21.2*,68.5%*,i,40.0%*,96.7*,0.13*
O=C(NC12CC3CC(CC(C3)C1)C2)c1ccccc1,-8.6,i,-0.75,i,i,i,x,x,x,x,x
CCOC(=O)C1=C(C)N(C)C(=O)NC1c1c(C)nn(-c2ccc(C)cc2)c1Cl (stereo not drawn),-11.8,i,-0.0912,i,i,i,i,i,i,x,x
CCOC(=O)C1(C)NC(c2cccc(C)c2)C2C(=O)N(c3ccccc3)C(=O)C21 (stereo not drawn),-10.6,i,x,i,i,i,i,i,i,x,x
COc1cc(NC(=O)C2CCCN(S(=O)(=O)c3cccc4nsnc34)C2)cc(OC)c1 (stereo not drawn),-7.7,i,0.0995,i,i,i,i,i,i,x,x
Cc1c(Nc2cc(Cl)c3nonc3c2[N+](=O)[O-])c(=O)n(-c2ccccc2)n1C,x,-17.6*,-2.53,x,x,x,x,x,x,145.0*,0.096*
Cc1ccccc1NC(=O)c1cccc2c1C(=O)N(C1CCCCC1)C2,-8.8,i,x,i,i,i,x,x,x,x,x
CCOc1ccc(C(=O)n2cc(C(=O)OC)c3ccccc32)cc1OCC,-2.1,i,x,i,i,i,x,x,x,x,x
Cc1ccc(S(=O)(=O)N2CCC(C(=O)NCCCN3CCOCC3)CC2)cc1C,-18.4,i,x,i,i,i,x,x,x,x,x
Cc1cc(C)c(C#N)c(SCC(=O)c2ccc(Cl)cc2Cl)n1,-3.0,-10.1*,0.508,i,i,i,x,x,x,108.3*,0.153*
c1ccc(-n2nnnc2SCCCSc2nc3ccccc3s2)cc1,-13.4,-9.88*,-3.21,i,i,-15.4*,62.5%*,i,46.0%*,103.3*,i
COc1ccc(Cc2nnc(NC(=O)c3ccccc3F)s2)cc1OC,-4.7,i,x,i,i,i,x,x,x,x,x
COc1ccccc1N1CCN(C(=O)c2oc3cc(C)cc(C)c3c2C)CC1,-12.8,i,-0.108,i,i,i,i,i,i,x,x
SMILES,hERG rescue,KCNK3 block,KCC2 mod,KCNQ1 pot,KCNQ1 block,KCNK9 block,KCNK9 inh conf,Kir2-1 spec,HEK293 Tl ctr,KCNK3 inh conf,KCNK3 noninduced
CC1CC(C)CN(S(=O)(=O)c2ccc3c(c2)CC(C)N3C(=O)C2CCC2)C1 (stereo not drawn),-7.5,i,x,i,i,i,i,i,i,x,x
N#CC1=C(N)SC(N)=C(C#N)C1c1ccc([N+](=O)[O-])cc1,-5.8,i,0.0952,i,i,i,i,i,i,x,x
O=C(O)c1nccnc1C(=O)Nc1ccc(Cl)cn1,-0.3,i,x,i,i,i,x,x,x,x,x
O=S(=O)(c1cc(Cl)ccc1Cl)N1CCN(Cc2ccc3c(c2)OCO3)CC1,-8.7,-9.71*,-0.134,i,i,i,i,i,26.5%*,112.7*,0.159*
COc1ccc(-c2nc3ccccn3c2NCc2ccc3c(c2)OCO3)cc1,-23.4,-9.71*,-1.06,i,i,-9.56*,47.5%*,i,i,109.7*,i
COc1ccccc1NC(=O)CC(c1ccc(F)cc1)c1ccco1 (stereo not drawn),-10.4,i,-1.82,i,i,-10.4*,35.5%*,i,30.0%*,121.0*,0.154*
CC(C)CN(CCNC(=O)CN1N=C(c2ccc(Cl)cc2)CCC1=O)CC(C)C,-3.8,i,x,i,i,i,x,x,x,x,x
COc1ccccc1NC(=O)c1ccc(COc2ccccc2OC)cc1,-7.5,-8.81*,x,i,i,i,x,x,x,102.7*,i
COc1ccccc1N=c1oc2cc(O)ccc2cc1C(N)=O,-12.2,i,-1.36,i,i,i,x,x,x,x,x
COC(=O)[C@H](CCSC)NC(=O)N1CCN(c2cccc(C(F)(F)F)c2)CC1,-8.3,i,x,i,i,-8.77*,57.5%*,i,i,84.3*,i
Cc1cc(C)nc(NC(=NCCc2c[nH]c3ccccc23)NC(=O)c2ccco2)n1,-20.6,-9.01*,0.962,i,i,-15.2*,30.0%*,i,i,134.7*,0.152*
